Results on 27 compounds are retold here after ChEMBL document CHEMBL3797160, “Discovery of novel diaryl urea derivatives bearing a triazole moiety as potential antitumor agents” (Eur J Med Chem, 2016).

Structures are written as SMILES.

The subject of one experiment is HT-29. In words: Antiproliferative activity against human HT-29 cells after 72 hrs by MTT assay. The format is functional, cell-based. Conditions: HT-29, 72 h. A digest of the protocol:
(§1)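 MTT assay. Cells grown in MEM with 10% FBS. About 4 × 10³ cells per well were plated and left 24 h at 37 °C in 5% CO₂. Compounds were then added for a further 72 h. MTT was added to a final 5 µg/mL for 4 h at 37 °C. Formazan was dissolved in DMSO and read at 492 nm against a 630 nm reference. Each line was tested three times, and IC50 is the average of at least three determinations.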
Background: Formazan colour is commonly taken as a measure of viable cells.

A short description of experiment [1]: Antiproliferative activity against human H460 cells after 72 hrs by MTT assay. The settings on record: NCI-H460, 72 h. The format is functional, cell-based. The method, boiled down:
as §1

A further experiment has as its system MDA-MB-231. In words: Antiproliferative activity against human MDA-MB-231 cells after 72 hrs by MTT assay. In kind it is functional, cell-based. Conditions: MDA-MB-231, 72 h. The method, boiled down:
as §1

Experiment [2] is described as follows: Cytotoxicity against human WI38 cells after 72 hrs by MTT assay. In kind it is cell-based. The settings on record: WI-38, 72 h. The method, boiled down: as §1
For experiment [3], the target named is Mast/stem cell growth factor receptor Kit (Homo sapiens) (UniProt P10721). As to the kind of experiment: Inhibition of c-KIT (unknown origin) at 10 uM after 1 hr by mobility shift assay. A digest of the protocol: (§2)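 Mobility shift kinase assay. Compounds were diluted in DMSO and then in kinase buffer, and tested in duplicate wells with enzyme and peptide substrate. Incubation was 1 h at 28 °C before stop buffer was added.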

Experiment [4] addresses Proto-oncogene tyrosine-protein kinase receptor Ret (Homo sapiens) (UniProt P07949). As to the kind of experiment: Inhibition of RET (unknown origin) at 10 uM after 1 hr by mobility shift assay. A digest of the protocol: as §2
Experiment [5] deals with Receptor-type tyrosine-protein kinase FLT3 (Homo sapiens) (UniProt P36888). As to the kind of experiment: Inhibition of FLT3 (unknown origin) at 10 uM after 1 hr by mobility shift assay. A digest of the protocol: as §2
For experiment [6], the target named is Vascular endothelial growth factor receptor 2 (Homo sapiens) (UniProt P35968). Conditions: at 10 µM.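 Note: kinase activity read out by mobility shift assay after 1 h of incubation.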
Vascular endothelial growth factor receptor 2 (Homo sapiens), sequence (P35968 whole entry): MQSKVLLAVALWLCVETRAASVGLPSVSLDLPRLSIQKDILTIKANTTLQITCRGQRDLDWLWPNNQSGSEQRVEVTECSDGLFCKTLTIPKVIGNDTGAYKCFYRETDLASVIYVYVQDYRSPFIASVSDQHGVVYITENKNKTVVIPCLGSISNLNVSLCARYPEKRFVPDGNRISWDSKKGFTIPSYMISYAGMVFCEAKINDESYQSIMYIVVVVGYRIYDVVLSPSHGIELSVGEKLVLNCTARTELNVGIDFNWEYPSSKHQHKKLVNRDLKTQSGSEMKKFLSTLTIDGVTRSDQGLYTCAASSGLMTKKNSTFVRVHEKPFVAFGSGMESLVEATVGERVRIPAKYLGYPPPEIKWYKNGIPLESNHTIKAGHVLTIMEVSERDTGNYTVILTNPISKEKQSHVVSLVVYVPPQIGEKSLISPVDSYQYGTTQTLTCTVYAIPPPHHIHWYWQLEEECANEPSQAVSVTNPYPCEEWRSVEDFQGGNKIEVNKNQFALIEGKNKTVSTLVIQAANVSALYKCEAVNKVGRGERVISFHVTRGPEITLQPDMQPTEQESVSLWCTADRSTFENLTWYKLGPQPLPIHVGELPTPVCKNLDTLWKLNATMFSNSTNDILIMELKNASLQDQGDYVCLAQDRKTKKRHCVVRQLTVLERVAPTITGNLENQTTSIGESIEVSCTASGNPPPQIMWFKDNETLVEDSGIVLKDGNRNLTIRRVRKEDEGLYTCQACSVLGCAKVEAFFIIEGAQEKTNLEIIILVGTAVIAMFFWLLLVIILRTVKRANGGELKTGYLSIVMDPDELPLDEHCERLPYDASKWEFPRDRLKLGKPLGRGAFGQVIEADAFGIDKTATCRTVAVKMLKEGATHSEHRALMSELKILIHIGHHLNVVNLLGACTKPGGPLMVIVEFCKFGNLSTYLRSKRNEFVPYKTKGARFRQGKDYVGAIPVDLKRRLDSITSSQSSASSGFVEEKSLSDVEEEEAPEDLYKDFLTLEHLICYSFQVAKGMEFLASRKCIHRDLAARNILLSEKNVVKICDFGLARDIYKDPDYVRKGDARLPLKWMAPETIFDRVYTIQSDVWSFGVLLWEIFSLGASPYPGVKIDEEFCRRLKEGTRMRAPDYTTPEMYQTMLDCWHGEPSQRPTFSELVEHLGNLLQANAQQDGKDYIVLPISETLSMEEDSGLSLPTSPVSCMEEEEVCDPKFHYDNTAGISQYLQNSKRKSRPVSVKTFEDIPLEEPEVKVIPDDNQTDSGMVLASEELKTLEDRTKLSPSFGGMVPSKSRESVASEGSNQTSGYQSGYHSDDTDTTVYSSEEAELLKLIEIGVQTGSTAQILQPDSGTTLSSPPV

Receptor-type tyrosine-protein kinase FLT3 (Homo sapiens), sequence (P36888 whole entry): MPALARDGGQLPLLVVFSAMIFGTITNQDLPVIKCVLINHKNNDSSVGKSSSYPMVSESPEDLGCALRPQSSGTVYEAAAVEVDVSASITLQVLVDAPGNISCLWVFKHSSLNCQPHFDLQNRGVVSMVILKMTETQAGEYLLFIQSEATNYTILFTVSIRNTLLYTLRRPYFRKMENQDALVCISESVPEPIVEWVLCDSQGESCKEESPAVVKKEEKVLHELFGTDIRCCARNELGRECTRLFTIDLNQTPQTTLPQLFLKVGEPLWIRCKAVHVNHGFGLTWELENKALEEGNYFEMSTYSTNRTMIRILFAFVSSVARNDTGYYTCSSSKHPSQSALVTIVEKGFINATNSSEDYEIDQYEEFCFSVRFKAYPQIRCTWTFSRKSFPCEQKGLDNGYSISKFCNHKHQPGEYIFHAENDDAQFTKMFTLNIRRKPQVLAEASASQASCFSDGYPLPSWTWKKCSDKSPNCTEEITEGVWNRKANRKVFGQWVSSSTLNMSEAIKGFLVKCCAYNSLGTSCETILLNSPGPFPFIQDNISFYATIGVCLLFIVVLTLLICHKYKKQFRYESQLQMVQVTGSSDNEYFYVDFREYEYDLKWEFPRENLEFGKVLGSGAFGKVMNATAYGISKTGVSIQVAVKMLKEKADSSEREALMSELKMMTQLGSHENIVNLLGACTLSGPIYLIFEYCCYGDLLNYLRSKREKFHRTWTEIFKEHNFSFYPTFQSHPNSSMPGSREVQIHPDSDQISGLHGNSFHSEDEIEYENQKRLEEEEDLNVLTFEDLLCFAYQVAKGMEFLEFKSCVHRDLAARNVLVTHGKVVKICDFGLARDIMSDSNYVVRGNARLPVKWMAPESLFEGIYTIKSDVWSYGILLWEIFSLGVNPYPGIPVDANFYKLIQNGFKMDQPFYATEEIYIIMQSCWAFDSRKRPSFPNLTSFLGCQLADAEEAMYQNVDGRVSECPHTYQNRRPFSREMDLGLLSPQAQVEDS
Proto-oncogene tyrosine-protein kinase receptor Ret (Homo sapiens), sequence (P07949 whole entry): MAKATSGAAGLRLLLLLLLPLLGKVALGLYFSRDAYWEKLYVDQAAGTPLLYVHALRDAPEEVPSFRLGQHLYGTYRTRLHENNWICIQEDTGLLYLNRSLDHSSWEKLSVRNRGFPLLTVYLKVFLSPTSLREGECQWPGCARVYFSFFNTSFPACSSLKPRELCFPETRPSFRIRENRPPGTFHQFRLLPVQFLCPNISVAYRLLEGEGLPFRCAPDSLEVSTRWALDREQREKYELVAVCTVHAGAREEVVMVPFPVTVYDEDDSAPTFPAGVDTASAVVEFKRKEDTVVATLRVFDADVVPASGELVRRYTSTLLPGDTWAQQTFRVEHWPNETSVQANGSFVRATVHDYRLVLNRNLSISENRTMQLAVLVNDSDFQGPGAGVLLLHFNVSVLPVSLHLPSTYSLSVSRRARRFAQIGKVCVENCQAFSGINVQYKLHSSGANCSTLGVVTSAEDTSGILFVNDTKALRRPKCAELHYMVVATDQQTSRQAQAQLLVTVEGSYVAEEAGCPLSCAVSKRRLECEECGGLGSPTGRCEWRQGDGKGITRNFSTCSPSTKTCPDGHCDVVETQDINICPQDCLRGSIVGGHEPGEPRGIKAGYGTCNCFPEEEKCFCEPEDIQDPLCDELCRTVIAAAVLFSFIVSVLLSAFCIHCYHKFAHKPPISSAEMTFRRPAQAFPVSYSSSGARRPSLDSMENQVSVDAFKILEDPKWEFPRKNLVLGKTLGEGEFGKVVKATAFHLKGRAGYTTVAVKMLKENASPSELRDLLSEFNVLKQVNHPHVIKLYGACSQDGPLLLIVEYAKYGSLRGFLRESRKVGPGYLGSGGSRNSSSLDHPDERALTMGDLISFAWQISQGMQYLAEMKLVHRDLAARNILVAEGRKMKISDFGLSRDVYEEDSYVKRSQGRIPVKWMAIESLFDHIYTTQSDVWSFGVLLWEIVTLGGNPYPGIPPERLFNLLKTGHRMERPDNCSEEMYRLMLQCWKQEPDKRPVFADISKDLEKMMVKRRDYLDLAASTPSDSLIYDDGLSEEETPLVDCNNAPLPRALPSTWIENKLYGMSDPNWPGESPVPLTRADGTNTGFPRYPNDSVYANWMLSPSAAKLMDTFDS
Mast/stem cell growth factor receptor Kit (Homo sapiens), sequence (P10721 whole entry): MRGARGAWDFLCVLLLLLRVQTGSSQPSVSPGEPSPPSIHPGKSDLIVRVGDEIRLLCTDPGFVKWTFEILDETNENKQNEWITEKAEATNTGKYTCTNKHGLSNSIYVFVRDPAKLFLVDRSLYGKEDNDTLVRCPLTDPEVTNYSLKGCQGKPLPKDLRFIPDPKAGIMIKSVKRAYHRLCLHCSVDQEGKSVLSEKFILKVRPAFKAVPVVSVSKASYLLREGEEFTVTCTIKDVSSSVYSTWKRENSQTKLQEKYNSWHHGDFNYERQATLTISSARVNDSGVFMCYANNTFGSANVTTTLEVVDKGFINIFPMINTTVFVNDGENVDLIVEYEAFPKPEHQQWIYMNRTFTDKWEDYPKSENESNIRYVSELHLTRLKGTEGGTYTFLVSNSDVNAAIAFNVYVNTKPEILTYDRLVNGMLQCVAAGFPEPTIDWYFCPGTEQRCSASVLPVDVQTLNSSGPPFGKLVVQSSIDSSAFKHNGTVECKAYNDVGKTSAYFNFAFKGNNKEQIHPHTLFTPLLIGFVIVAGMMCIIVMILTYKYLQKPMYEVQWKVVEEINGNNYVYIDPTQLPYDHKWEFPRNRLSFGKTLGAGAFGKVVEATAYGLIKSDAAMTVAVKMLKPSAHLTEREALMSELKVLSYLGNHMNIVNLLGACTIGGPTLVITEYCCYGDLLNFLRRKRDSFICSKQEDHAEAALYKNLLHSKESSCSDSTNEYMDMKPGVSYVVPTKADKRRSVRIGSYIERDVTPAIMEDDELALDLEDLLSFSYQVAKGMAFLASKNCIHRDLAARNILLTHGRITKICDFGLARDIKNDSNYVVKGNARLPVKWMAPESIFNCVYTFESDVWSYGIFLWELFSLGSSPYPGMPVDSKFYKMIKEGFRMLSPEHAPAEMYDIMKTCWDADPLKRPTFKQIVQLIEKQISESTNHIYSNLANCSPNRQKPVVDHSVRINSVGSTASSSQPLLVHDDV

One may read the IC50 as the concentration that gives 50% inhibition. Low readings indicate greater potency in that assay, high ones weaker potency in that assay. Usually inhibition stands for the change of the read-out against control, counted positive when it falls. As for `CCN(CC)CCn1cnnc1-c1cc(Oc2ccc(NC(=O)Nc3ccc(F)c(F)c3)cc2F)ccn1`, the IC50 is 1.24 µM with HT-29, 14.8 µM in experiment [1], 41.3 µM in the experiment on MDA-MB-231 and > 50 µM in experiment [2]. The inhibition in experiment [3] came out at 27.7%; in experiment [4], 7.1%; in experiment [5], 39%; in experiment [6], 0%.
As for `CN(C)CCCn1cnnc1-c1cc(Oc2ccc(NC(=O)Nc3cccc(C(F)(F)F)c3)cc2F)ccn1`, the IC50 with HT-29 is 0.98 µM; in experiment [1], 1.79 µM; in the experiment with MDA-MB-231, 13.3 µM; in experiment [2], 11.6 µM. Besides, the inhibition in experiment [3] is 69.9%; in experiment [4] it was 85.6%; in experiment [5], 69.2%; in experiment [6], 62.8%.
As for `Cn1cnnc1-c1cc(Oc2ccc(NC(=O)Nc3cccc(C(F)(F)F)c3)cc2F)ccn1`, the IC50 with HT-29 was 3.02 µM; in experiment [1], 1.27 µM; with MDA-MB-231, 6.47 µM; in experiment [2], 12.6 µM.
As for `CCN(CC)CCn1cnnc1-c1cc(Oc2ccc(NC(=O)Nc3cccc(C(F)(F)F)c3)cc2F)ccn1`, the IC50 was 0.63 µM in the experiment with HT-29, 9.87 µM in experiment [1], 0.72 µM with MDA-MB-231 and 6.92 µM in experiment [2]. The inhibition in experiment [3] is 66.5%; in experiment [4], 72.1%; in experiment [5], 61%; in experiment [6], 11.5%.
For `CCN(CC)CCn1cnnc1-c1cc(Oc2ccc(NC(=O)Nc3ccc(Cl)cc3Cl)cc2F)ccn1`, the IC50 in the experiment on HT-29 was 3.59 µM; in experiment [1], 5.38 µM; in the experiment with MDA-MB-231 it was 1.79 µM; in experiment [2], 4.28 µM.
For the compound `CN(C)CCn1cnnc1-c1cc(Oc2ccc(NC(=O)Nc3ccccc3C(F)(F)F)cc2F)ccn1`, the IC50 is 5.86 µM with HT-29, > 50 µM in experiment [1], > 50 µM in the experiment with MDA-MB-231 and > 50 µM in experiment [2]. For the same compound, the inhibition in experiment [3] was 22.7%; in experiment [4], 43%; in experiment [5], 17.6%; in experiment [6] it was 2.2%.
In the case of `CN(C)CCCn1cnnc1-c1cc(Oc2ccc(NC(=O)Nc3ccc(Cl)c(C(F)(F)F)c3)cc2F)ccn1`, the IC50 in the experiment with HT-29 came out at 1.4 µM; in experiment [1], 1.68 µM; in the experiment on MDA-MB-231, 7.88 µM; in experiment [2] it was 7.91 µM. Also, the inhibition in experiment [3] was found to be 69.9%; in experiment [4], 79.3%; in experiment [5], 86.9%; in experiment [6], 10.9%.
Consider `CN(C)CCCn1cnnc1-c1cc(Oc2ccc(NC(=O)Nc3ccc(F)c(Cl)c3)cc2F)ccn1`, for which the IC50 in the experiment on HT-29 amounted to 0.89 µM; in experiment [1], 1.27 µM; in the experiment on MDA-MB-231, 14.2 µM; in experiment [2] it was 5.37 µM. The inhibition in experiment [3] stood at 71%; in experiment [4], 45.5%; in experiment [5], 72.1%; in experiment [6], 35%.
For the compound `O=C(Nc1ccc(Oc2ccnc(-c3nncn3CCCN3CCOCC3)c2)c(F)c1)Nc1ccc(F)c(Cl)c1`, the IC50 in the experiment on HT-29 is 16.2 µM; in experiment [1], 16.2 µM; in the experiment on MDA-MB-231, > 50 µM.
Consider `CNC(=O)c1cc(Oc2ccc(NC(=O)Nc3ccc(Cl)c(C(F)(F)F)c3)cc2)ccn1` [SORAFENIB], for which the IC50 in the experiment with HT-29 worked out at 3.37 µM; in experiment [1] it was 2.25 µM; in the experiment on MDA-MB-231, 3.08 µM; in experiment [2], 8.42 µM. Further, the inhibition was found to be 95.6% in experiment [3], 97% in experiment [4] and 98.5% in experiment [5].
With `CCN(CC)CCn1cnnc1-c1cc(Oc2ccc(NC(=O)Nc3ccc(F)c(Cl)c3)cc2F)ccn1`, the IC50 amounted to 0.5 µM with HT-29, 7.39 µM in experiment [1], 34 µM in the experiment on MDA-MB-231 and 28.7 µM in experiment [2]. In addition, the inhibition in experiment [3] is 40.4%; in experiment [4], 1.9%; in experiment [5], 59.6%; in experiment [6], 2.7%.
In the case of `O=C(Nc1ccc(Oc2ccnc(-c3nncn3C3CC3)c2)c(F)c1)Nc1ccc(Cl)c(C(F)(F)F)c1`, the IC50 was 10.9 µM in the experiment on HT-29, > 50 µM in experiment [1] and > 50 µM in the experiment on MDA-MB-231.
For `CN(C)CCCn1cnnc1-c1cc(Oc2ccc(NC(=O)Nc3ccccc3C(F)(F)F)cc2F)ccn1`, the IC50 in the experiment with HT-29 was 3.13 µM; in experiment [1], 10.9 µM; with MDA-MB-231 it was 40.5 µM; in experiment [2] it was 28.6 µM. The inhibition in experiment [6] was determined as 1.7%.
Regarding `CN(C)CCn1cnnc1-c1cc(Oc2ccc(NC(=O)Nc3ccc(Cl)c(C(F)(F)F)c3)cc2F)ccn1`, the IC50 is 0.88 µM with HT-29, 1.15 µM in experiment [1], 1.07 µM in the experiment with MDA-MB-231 and 3.76 µM in experiment [2]. The inhibition in experiment [3] is 70.4%; in experiment [4], 74.1%; in experiment [5], 66.3%; in experiment [6], 0%.
With `Cn1ncnc1-c1cc(Oc2ccc(NC(=O)Nc3cccc(C(F)(F)F)c3)cc2F)ccn1`, the IC50 is > 50 µM with HT-29, 11.6 µM in experiment [1], 9.68 µM with MDA-MB-231 and 22.4 µM in experiment [2].
On to `Cn1cnnc1-c1cc(Oc2ccc(NC(=O)Nc3ccc(Cl)c(C(F)(F)F)c3)cc2F)ccn1`, for which the IC50 in the experiment on HT-29 stood at 2.57 µM; in experiment [1] it was 2.31 µM; with MDA-MB-231, 5.32 µM; in experiment [2] it was 9.85 µM.
Take `CN(C)CCn1cnnc1-c1cc(Oc2ccc(NC(=O)Nc3ccc(F)c(Cl)c3)cc2F)ccn1`: the IC50 amounted to 0.72 µM with HT-29, 1.58 µM in experiment [1], 8.32 µM in the experiment on MDA-MB-231 and 7.58 µM in experiment [2]. Besides, the inhibition was 74% in experiment [3], 63.3% in experiment [4], 52.2% in experiment [5] and 26.9% in experiment [6].
Turning to `O=C(Nc1ccc(Oc2ccnc(-c3nncn3CCCN3CCOCC3)c2)c(F)c1)Nc1ccc(Cl)cc1Cl`, the figures for the IC50 with HT-29 and in the experiment with MDA-MB-231 were 3.56 µM and > 50 µM, respectively. Moreover, the values for the inhibition in experiment [3], in experiment [4] and in experiment [5] were 43.5%, 45.6% and 22%, respectively.
Consider `Cn1ncnc1-c1cc(Oc2ccc(NC(=O)Nc3ccc(Cl)c(C(F)(F)F)c3)cc2F)ccn1`, for which the IC50 in the experiment with HT-29 is 12.4 µM; in experiment [1] it was > 50 µM; with MDA-MB-231 it was > 50 µM; in experiment [2], > 50 µM.
Turning to `CCN(CC)CCn1cnnc1-c1cc(Oc2ccc(NC(=O)Nc3ccccc3C(F)(F)F)cc2F)ccn1`, the IC50 with HT-29 is 3.41 µM; in experiment [1], > 50 µM; with MDA-MB-231, 11.6 µM; in experiment [2], 23.5 µM.
Regarding `CN(C)CCn1cnnc1-c1cc(Oc2ccc(NC(=O)Nc3ccc(Cl)cc3Cl)cc2F)ccn1`, the IC50 with HT-29 is 1.89 µM; in experiment [1], 4.35 µM; in the experiment with MDA-MB-231 it was 7.96 µM; in experiment [2], 10.4 µM. In experiment [6], this compound displayed an inhibition of 6%.
Take `CN(C)CCn1cnnc1-c1cc(Oc2ccc(NC(=O)Nc3cccc(C(F)(F)F)c3)cc2F)ccn1`: the IC50 in the experiment with HT-29 is 1.47 µM; in experiment [1], 2.15 µM; in the experiment on MDA-MB-231, 16.4 µM; in experiment [2], 11.2 µM. Further, the inhibition in experiment [3] came out at 60.5%; in experiment [4], 77.7%; in experiment [5] it was 42.2%; in experiment [6] it was 2.7%.
As to `O=C(Nc1ccc(Oc2ccnc(-c3nncn3CCCN3CCOCC3)c2)c(F)c1)Nc1ccccc1C(F)(F)F`, the IC50 with HT-29 was found to be 15.7 µM.
Turning to `CN(C)CCCn1cnnc1-c1cc(Oc2ccc(NC(=O)Nc3ccc(F)c(F)c3)cc2F)ccn1`, the IC50 was 1.21 µM in the experiment with HT-29, 1.08 µM in experiment [1], 25.2 µM in the experiment with MDA-MB-231 and 15.3 µM in experiment [2]. Further, the inhibition in experiment [3] turned out to be 63.1%; in experiment [4], 30.9%; in experiment [5], 44.3%; in experiment [6], 20.3%.
In the case of `O=C(Nc1ccc(Oc2ccnc(-c3nncn3CCCN3CCOCC3)c2)c(F)c1)Nc1ccc(Cl)c(C(F)(F)F)c1`, the IC50 in the experiment on HT-29 came out at 2.86 µM; in experiment [1], 3.23 µM; in the experiment with MDA-MB-231, 8.28 µM; in experiment [2] it was 9.65 µM. In addition, the inhibition in experiment [3] amounted to 56.7%; in experiment [4] it was 42.3%; in experiment [5], 38.5%; in experiment [6], 0%.
Turning to `CN(C)CCCn1cnnc1-c1cc(Oc2ccc(NC(=O)Nc3ccc(Cl)cc3Cl)cc2F)ccn1`, the IC50 is 0.68 µM in the experiment with HT-29, 3.68 µM in experiment [1], 7.49 µM in the experiment on MDA-MB-231 and 3.26 µM in experiment [2]. Further, the inhibition in experiment [6] worked out at 11.3%.
In the case of `CN(C)CCn1cnnc1-c1cc(Oc2ccc(NC(=O)Nc3ccc(F)c(F)c3)cc2F)ccn1`, the IC50 with HT-29 was 3.62 µM; in experiment [1], 9.05 µM; with MDA-MB-231, > 50 µM; in experiment [2], > 50 µM. In addition, the inhibition was 3.9% in experiment [3], 17.6% in experiment [4] and 13.5% in experiment [5].
